The text below walks through data of ChEMBL document CHEMBL1150161, “New taxane diterpenoids from the leaves and twigs of Taxus sumatrana” (J Nat Prod, 2002).

Test [1] can be described thus: Cytotoxicity against human HEPA 59T/VGH cells after 72 hrs by methylene blue assay. The class given is functional, cell-based. An outline of the steps:
(§1)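 Cells kept in RPMI-1640 at 37 °C under 5% CO2, seeded at 2880 cells/well and left 3 h before sample or standard drug was added. Samples prepared at 1, 10, 40 and 100 µg/mL (stock, not final). Incubated 37 °C for 3 days. Cells then fixed in 10% formaldehyde/0.9% saline, stained with methylene blue in borate buffer, and eluted with EtOH–0.1 M HCl (1:1). Read at A650. IC50 is the concentration giving 50% absorbance reduction versus untreated cells.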

Test [2] deals with KB. Briefly: Cytotoxicity against human KB cells after 72 hrs by methylene blue assay. The class given is functional, cell-based. Put shortly:
as §1

Converted amounts (≈) assume the structure as drawn. Some results are limits rather than exact numbers.

As to `CC(=O)O[C@@]12CO[C@@H]1C[C@H](OC(=O)c1ccccc1)[C@]1(C)[C@@H]2[C@H](OC(=O)c2ccccc2)[C@]23C[C@H](OC(=O)c4ccccc4)C(C)=C2[C@@]1(O)C(=O)OC3(C)C`, the IC50 in test [1] amounted to 4.83 mg/L (≈ 6.43 µM); in test [2], 15.4 mg/L (≈ 20.6 µM).

With `CC(=O)O[C@@]12CO[C@@H]1C[C@H](O)[C@]1(C)[C@@H]2[C@H](OC(=O)c2ccccc2)[C@]23C[C@H](O)C(C)=C2[C@@]1(O)C(=O)OC3(C)C` [WALLIFOLIOL], the IC50 was 0.1 mg/L (≈ 0.184 µM) in test [1] and 0.56 mg/L (≈ 1.03 µM) in test [2].

As for `CC(=O)O[C@H]1C2[C@@](C)([C@@H](O)C[C@H]3OC[C@@]23OC(C)=O)[C@@H](O)[C@H](O)C2=C(C)[C@@H](O)C[C@]21C(C)(C)O` (some centres not stated) [TAXUMAIROL Q], the IC50 in test [1] is 14.5 mg/L (≈ 30 µM); in test [2], 16.2 mg/L (≈ 33.5 µM).

In the case of `CC(=O)O[C@H]1C[C@H]2OC[C@@]2(OC(C)=O)[C@H]2[C@H](OC(C)=O)[C@]3(C(C)(C)O)C[C@H](OC(=O)c4ccccc4)C(C)=C3[C@@H](OC(=O)c3ccccc3)[C@H](OC(C)=O)[C@]12C`, the half-inhibitory concentration (IC50) in test [1] is greater than 20 mg/L; in test [2], 9.69 mg/L (≈ 12.5 µM).

For `C=C1[C@@H](O)C[C@H](OC(C)=O)[C@]2(C)[C@@H](OC(C)=O)[C@H](OC(C)=O)C3=C(C)C(=O)C[C@@H]([C@@H](OC(C)=O)[C@H]12)C3(C)C` [TAXUSPINE F], the figures for the IC50 in test [1] and in test [2] were 3.31 mg/L (≈ 6.19 µM) and 16.9 mg/L (≈ 31.6 µM), respectively.

For the compound `CC(=O)O[C@H]1C[C@@]23C(=C1C)[C@@](O)(C(=O)OC2(C)C)[C@]1(C)[C@@H](OC(C)=O)C[C@H]2OC[C@@]2(OC(C)=O)[C@H]1[C@@H]3OC(=O)c1ccccc1`, the half-inhibitory concentration (IC50) in test [1] was found to be 3.09 mg/L (≈ 4.93 µM); in test [2] it was 8.96 mg/L (≈ 14.3 µM).

For the compound `CC(=O)O[C@H]1C(=O)[C@@]2(C)[C@H]([C@H](OC(=O)c3ccccc3)[C@]3(O)C[C@H](OC(=O)[C@H](O)[C@@H](NC(=O)c4ccccc4)c4ccccc4)C(C)=C1C3(C)C)[C@]1(OC(C)=O)CO[C@@H]1C[C@@H]2O` [PACLITAXEL], the IC50 in test [1] and in test [2] was 0.001 mg/L (≈ 0.00117 µM) in each case.

Consider `CO[C@@]12[C@H](COC(N)=O)C3=C(C(=O)C(C)=C(N)C3=O)N1C[C@@H]1N[C@@H]12` [MITOMYCIN], for which the IC50 in test [1] and in test [2] was 0.01 mg/L (≈ 0.0299 µM) throughout.

Regarding `CC(=O)O[C@H]1C[C@@]23C(=C1C)[C@@](O)(C(=O)OC2(C)C)[C@@]1(C)[C@H]([C@@H]3OC(=O)c2ccccc2)[C@]2(OC(C)=O)CO[C@@H]2C[C@@H]1O`, the IC50 in test [1] came to 13.9 mg/L (≈ 23.8 µM); in test [2] it was 2.91 mg/L (≈ 4.98 µM).

For `CC(=O)O[C@H]1C[C@]2(C(C)(C)O)C(=C1C)[C@@H](OC(C)=O)[C@H](OC(C)=O)[C@@]1(C)[C@@H](OC(C)=O)C[C@H]3OC[C@@]3(OC(C)=O)[C@H]1[C@@H]2OC(C)=O`, the IC50 in test [1] was 6.02 mg/L (≈ 9.22 µM); in test [2], 4.92 mg/L (≈ 7.54 µM).

Regarding `CC(=O)O[C@H]1C[C@@]2(O)[C@H]3OC[C@]4(O)[C@@H](OC(C)=O)C[C@H](OC(=O)c5ccccc5)[C@](C)([C@H]34)[C@@H](OC(=O)c3ccccc3)[C@H](OC(C)=O)C(=C1C)C2(C)C`, the IC50 in test [1] worked out at 7.02 mg/L (≈ 9.55 µM); in test [2] it was 12.8 mg/L (≈ 17.4 µM).
